Experimental data published in ChEMBL document CHEMBL3600329, “Synthesis, biological profiling and mechanistic studies of 4-aminoquinoline-based heterodimeric compounds with dual trypanocidal-antiplasmodial activity” (Bioorg Med Chem, 2015).
pIC50: −log10 of the molar value.

What was measured:
Plasmodium falciparum = test: Antiplasmodial activity against chloroquine-resistant Plasmodium falciparum K1 infected in human A+ erythrocytes assessed as inhibition of parasite growth after 48 hrs by LDH assay; type: functional, organism-based; settings: K1, 48 h
Procedure, shortened: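 Ring-stage cultures in human A+ erythrocytes (RPMI 1640, A+ serum, D-glucose), 2.5% haematocrit, 1% parasitaemia; twofold serial dilutions in duplicate, DMSO ≤0.5% final. 48 h at 37 °C under 93% N2/3% O2/4% CO2. Growth read as lactate dehydrogenase activity (APAD, lactate, diaphorase, NBT; 550 nm); % inhibition vs controls; IC50 by linear regression; mean of triplicate experiments.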

[1] = Selectivity index, ratio of IC50 for rat L6 cells to IC50 for chloroquine-resistant Plasmodium falciparum K1; type: toxicity, cell-based; settings: read-out: Ratio IC50
Procedure, shortened: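 IC50 ratio, L6 over P. falciparum K1. L6 cells seeded at 1×10^4 mL⁻¹ with compound, 6 days at 37 °C, resazurin added, fluorescence after 8 h. Parasites in A+ erythrocytes (2.5% haematocrit, 1% parasitaemia) with twofold dilutions, 48 h at 37 °C in low-oxygen gas; growth read by LDH activity at 550 nm.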

Trypanosoma brucei = test: Trypanocidal activity against bloodstream form of Trypanosoma brucei 221 assessed as inhibition of parasite growth at pH 7.4 after 48 hrs by Spectramax plate reader analysis; type: functional, organism-based; settings: Trypanosoma brucei, 221, 48 h
Procedure, shortened: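 Bloodstream-form T. brucei strain 221 grown at 37 °C in modified Iscove's medium; log-phase cells diluted to 0.25 × 10^5 mL⁻¹, exposed to a range of compound concentrations in triplicate at 37 °C. Resazurin added after 48 h, read after a further 16 h. IC50 and IC90 = concentrations inhibiting growth 50% and 90%; mean of triplicate experiments ± SEM.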

[2] = Selectivity index, ratio of IC50 for rat L6 cells to IC50 for bloodstream form of Trypanosoma brucei 221; type: toxicity, cell-based; settings: read-out: Ratio IC50
Procedure, shortened: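 IC50 ratio, L6 over T. brucei. L6 cells seeded at 1×10^4 mL⁻¹ with compound, 6 days at 37 °C, then resazurin, 8 h more, fluorescence read. Log-phase bloodstream T. brucei 221 in modified Iscove's medium at 0.25 × 105 mL⁻¹, compound range in triplicate, 37 °C; resazurin at 48 h, read after 16 h more.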

L6 = test: Cytotoxicity against rat L6 cells assessed as inhibition of cell growth after 6 days by Spectramax fluorescence plate reader analysis; type: cell-based; settings: L6, 144 h
Procedure, shortened: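 L6 rat skeletal myoblasts seeded at 1×10^4 mL⁻¹ in growth medium containing a range of compound concentrations, incubated 6 days at 37 °C; resazurin added, fluorescence read after a further 8 h. IC50 = concentration inhibiting growth by 50%; mean of triplicate experiments ± SEM.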

[3] = Inhibition of beta-haematin formation by microplate reader analysis relative to hemin; type: physicochemical
Procedure, shortened: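 Haemin chloride (8 mM stock in DMSO) mixed with serial compound dilutions (0.5-32 mM) in 25% DMSO; formation initiated with 8 M acetate buffer pH 5.0, 18 h at 37 °C. Pellets washed with DMSO, β-haematin dissolved in 0.1 M NaOH, OD 400 nm read versus drug-free controls; BHIA50 expressed as compound equivalents relative to haemin, by linear regression.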

[4] = Permeability by PAMPA-BBB assay; type: ADME; settings: read-out: Peff
Procedure, shortened: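 Parallel artificial membrane permeation through porcine brain lipid extract, using PBS:EtOH 70:30; effective permeability Pe reported as mean ± SD of three independent experiments.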

Acetylcholinesterase = Acetylcholinesterase (Homo sapiens, UniProt P22303); test: Inhibition of human recombinant AChE using acetylthiocholine iodide as substrate preincubated with enzyme for 20 mins prior to substrate addition by Ellman's method
Procedure, shortened: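 Ellman assay in 0.1 M phosphate buffer pH 8.0 with hAChE 0.02 u/mL and 333 µM DTNB. At least 10 inhibitor concentrations, in duplicate, preincubated 20 min at 37 °C. Then 450 µM acetylthiocholine iodide, 5 min at 37 °C; absorbance at 414 nm against an uninhibited sample. IC50 by non-linear regression; mean ± S.E.M. of at least 4 experiments.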

Chain of Acetylcholinesterase (P22303 whole entry): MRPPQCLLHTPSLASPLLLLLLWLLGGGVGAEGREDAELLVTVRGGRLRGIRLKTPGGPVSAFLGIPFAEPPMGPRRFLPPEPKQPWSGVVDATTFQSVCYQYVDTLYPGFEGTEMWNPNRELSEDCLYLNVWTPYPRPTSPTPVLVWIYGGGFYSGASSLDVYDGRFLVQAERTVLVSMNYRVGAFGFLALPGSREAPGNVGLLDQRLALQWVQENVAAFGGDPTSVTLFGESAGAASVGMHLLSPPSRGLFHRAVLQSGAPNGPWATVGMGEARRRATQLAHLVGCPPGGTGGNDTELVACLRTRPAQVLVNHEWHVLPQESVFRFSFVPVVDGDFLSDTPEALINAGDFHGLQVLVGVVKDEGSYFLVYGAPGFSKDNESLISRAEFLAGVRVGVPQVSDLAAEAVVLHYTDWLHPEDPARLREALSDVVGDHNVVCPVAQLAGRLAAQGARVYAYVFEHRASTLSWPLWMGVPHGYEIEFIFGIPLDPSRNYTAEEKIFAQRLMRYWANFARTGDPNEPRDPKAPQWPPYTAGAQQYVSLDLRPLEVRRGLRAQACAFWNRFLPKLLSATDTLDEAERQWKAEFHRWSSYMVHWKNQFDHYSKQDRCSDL

| SMILES | pIC50 (Plasmodium falciparum) | selectivity ratio [1] | pIC50 (Trypanosoma brucei) | IC90 (Trypanosoma brucei) [nM] | selectivity ratio [2] | pIC50 (L6) | IC50 [3] [equiv] | Papp [4] [×10⁻⁶ cm/s] | pIC50 (Acetylcholinesterase) |
| --- | --- | --- | --- | --- | --- | --- | --- | --- | --- |
| CCC1=C[C@@H]2Cc3nc4cc(Cl)ccc4c(NCCN4CCC(CC5Cc6cc(OC)c(OC)cc6C5)CC4)c3[C@H](C1)C2 | < 5.15 | < 0.89 | 6.54 | 720 | 22 | 5.20 |  |  |  |
| CCN(CC)CCCC(C)Nc1ccnc2cc(Cl)ccc12 (stereo not drawn) [CHLOROQUINE] |  |  |  |  |  |  | 0.14 |  |  |
| COc1cc2c(cc1OC)CC(CC1CCN(CCNc3c4c(nc5cc(Cl)ccc35)CCCC4)CC1)C2 | < 5.11 | < 0.31 | 6.01 | 2390 | 2.5 | 5.62 |  |  |  |
| CC1=CC2Cc3nc4ccccc4c(NCCCCCCCCCCNc4c5c(nc6cc(Cl)ccc46)CCCC5)c3C(C1)C2 (stereo not drawn) | 5.36 | 0.25 | 6.47 | 430 | 3.3 | 5.95 |  | 17.2 | 8.83 |
| CC1=CC2Cc3nc4cc(Cl)ccc4c(NCCCCCCCNc4c5c(nc6cc(Cl)ccc46)CCCC5)c3C(C1)C2 (stereo not drawn) | < 5.16 | < 0.44 | 6.57 | 430 | < 11 | > 5.52 |  |  |  |
| CC1=C[C@H]2Cc3nc4cc(Cl)ccc4c(NCCCCCCCNc4c5c(nc6ccccc46)CCCC5)c3[C@@H](C1)C2 | 6.46 | 2.1 | 6.68 | 420 | 3.5 | 6.14 |  |  |  |
| CCC1=C[C@@H]2Cc3nc4cc(Cl)ccc4c(NCCCN4CCC(CC5Cc6cc(OC)c(OC)cc6C5)CC4)c3[C@H](C1)C2 | 6.09 | 2.7 | 6.59 | 1330 | 8.3 | 5.67 |  |  |  |
| COc1cc2c(cc1OC)CC(CC1CCN(CCNc3c4c(nc5ccccc35)CCCC4)CC1)C2 | 5.59 | < 1.2 | 6.42 | 790 | < 7.9 | > 5.52 |  |  |  |
| CC1=CC2Cc3nc4cc(Cl)ccc4c(NCCCN(C)CCCNc4c5c(nc6ccccc46)CCCC5)c3C(C1)C2 (stereo not drawn) | 6.37 | < 2.3 | 6.49 | 450 | < 3.1 | > 6.00 |  |  |  |
| CC1=CC2Cc3nc4cc(Cl)ccc4c(NCCCCCCCCCCCCNc4c5c(nc6cc(Cl)ccc46)CCCC5)c3C(C1)C2 (stereo not drawn) | < 5.18 | < 0.85 | 6.23 | 770 | 9.5 | 5.25 |  | 16.8 | 8.46 |
| CC1=CC2Cc3nc4cc(Cl)ccc4c(NCCCCCCCCCCNc4c5c(nc6cc(Cl)ccc46)CCCC5)c3C(C1)C2 (stereo not drawn) | 5.68 | 1.3 | 6.77 | 490 | 15 | 5.58 |  |  |  |
| CC1=CC2Cc3nc4cc(Cl)ccc4c(NCCCCCCCCCCCCNc4c5c(nc6ccccc46)CCCC5)c3C(C1)C2 (stereo not drawn) | < 5.16 | < 0.15 | 6.46 | 520 | 3 | 5.98 |  | 10.8 | 8.72 |
| COc1cc2c(cc1OC)CC(CC1CCN(CCNc3c4c(nc5cc(Cl)ccc35)CC3C=C(C)CC4C3)CC1)C2 (stereo not drawn) | < 5.15 | < 1 | 6.31 | 1180 | 14 | 5.17 |  |  |  |
| CC1=CC2Cc3nc4ccccc4c(NCCCCCCCCCCCCNc4c5c(nc6ccccc46)CCCC5)c3C(C1)C2 (stereo not drawn) | < 5.14 | < 0.14 | 6.68 | 280 | < 4.8 | > 6.00 |  | 7.3 | 8.00 |
| COc1cc2c(cc1OC)C(=O)C(CC1CCN(CCNc3c4c(nc5cc(Cl)ccc35)CCCC4)CC1)C2 (stereo not drawn) | 5.31 | < 0.62 | 6.52 | 680 | < 10 | > 5.52 |  |  |  |
